ChEMBL document CHEMBL1156777, “Synthesis and antiprotozoal activity of cationic 1,4-diphenyl-1H-1,2,3-triazoles” (J Med Chem, 2010)

Columns and labels:
[1] = Selectivity index, ratio of IC50 for rat L6 cells to IC50 for Leishmania donovani MHOM/SD/62/1S-CL2D; type: toxicity, cell-based; settings: read-out: Ratio IC50
How it was run: (§1)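 Each index is L6 IC50 divided by parasite IC50. L6 values are from the 70 h resazurin assay. T. b. rhodesiense STIB900 values are from the 70 h resazurin assay. P. falciparum K1 values are from erythrocytic-stage [³H]-hypoxanthine incorporation: 48 h drug exposure, then 24 h with label. L. donovani values are from the 72 h axenic amastigote CellTiter assay.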

[2] = system: Mus musculus; test: Toxicity in NMRI mouse infected with Trypanosoma brucei rhodesiense STIB900 assessed as survival at 0.5 mg/kg, ip after administered for 4 consecutive days from day 3 postinfection measured after 7 to 30 days; type: organism-based; parameters: dose 0.5 mg/kg, route intraperitoneal; settings: in vivo
How it was run: (§2)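 Female NMRI mice infected ip with 2 × 10⁴ STIB900 bloodstream forms. Groups of four dosed ip daily on days 3–6 postinfection; compounds in DMSO diluted with water to 10% final DMSO. Untreated infected controls. Tail-blood parasitaemia checked on days 7 and 10, twice weekly to day 30, then weekly to day 60. Relapse day recorded for mean relapse day; cure means parasite-free survival to day 60.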

[3] = system: Mus musculus; test: Toxicity in NMRI mouse infected with Trypanosoma brucei rhodesiense STIB900 assessed as survival at 1 mg/kg, ip after administered for 4 consecutive days from day 3 postinfection measured after 7 to 30 days; type: organism-based; parameters: dose 1 mg/kg, route intraperitoneal; settings: in vivo; how it was run: as §2
[4] = system: Trypanosoma brucei rhodesiense; test: Antitrypanosomal activity against Trypanosoma brucei rhodesiense STIB900 after 70 hrs by alamar blue assay; type: functional, organism-based; settings: STIB900, 70 h
[5] = system: Trypanosoma brucei rhodesiense; test: Antitrypanosomal activity against Trypanosoma brucei rhodesiense STIB900 infected in NMRI mouse assessed as mean parasitemia relaps day at 0.5 mg/kg, ip; type: functional; settings: route intraperitoneal; how it was run: as §2
[6] = system: Mus musculus; test: Toxicity in NMRI mouse infected with Trypanosoma brucei rhodesiense STIB900 assessed as survival at 5 mg/kg, ip after administered for 4 consecutive days from day 3 postinfection measured after 7 to 30 days; type: organism-based; parameters: dose 5 mg/kg, route intraperitoneal; settings: in vivo; how it was run: as §2
[7] = system: Trypanosoma brucei rhodesiense; test: Antitrypanosomal activity against Trypanosoma brucei rhodesiense STIB900 infected in NMRI mouse assessed as mean parasitemia relaps day at 10 mg/kg, ip; type: functional; settings: route intraperitoneal
How it was run: (§3)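 Single-dose ip regimen at 10 mg/kg in female NMRI mice infected ip with 2 × 10⁴ STIB900 bloodstream forms, four mice per group. Dosing solution was DMSO diluted with water to 10% final DMSO. Tail-blood parasitaemia followed to day 60 postinfection, with relapse day recorded; untreated infected controls.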

[8] = system: Plasmodium falciparum; test: Antiplasmodial activity against chloroquine-resistant Plasmodium falciparum K1 infected in human erythrocytes after 48 hrs assessed as [3H]hypoxanthine incorporation by liquid scintillation counting; type: functional, organism-based
[9] = Selectivity index, ratio of IC50 for rat L6 cells to IC50 for Plasmodium falciparum K1; type: toxicity, cell-based; settings: read-out: Ratio IC50; how it was run: as §1
[10] = system: Leishmania donovani; test: Antileishmanial activity against Leishmania donovani MHOM/SD/62/1S-CL2D; type: functional, organism-based
How it was run: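 Axenic amastigotes (MHOM/SD/62/1S-CL2_D) adapted from promastigotes and grown in amastigote medium at 37 °C. 6 × 10⁴ parasites per well were exposed to 2-fold serial dilutions for 72 h at 37 °C in humidified 5% CO₂. Growth was read with tetrazolium CellTiter reagent as absorbance at 490 nm. IC50 came from a four-parameter dose–response fit; duplicate determinations were averaged.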

[11] = Selectivity index, ratio of IC50 for rat L6 cells to IC50 for Trypanosoma brucei rhodesiense STIB900; type: toxicity, cell-based; settings: read-out: Ratio IC50; how it was run: as §1
[12] = system: L6; test: Cytotoxicity against rat L6 cells after 70 hrs by alamar blue assay; type: cell-based; settings: L6, 70 h
How it was run: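 Cells were exposed to serial dilutions for 70 h at 37 °C, 5% CO₂, then given resazurin for 2–3 h. IC50 came from sigmoidal curves; two independent runs in duplicate. Top concentration was 90 μg/mL, converted to μM by molecular weight.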

[13] = system: Trypanosoma brucei rhodesiense; test: Antitrypanosomal activity against Trypanosoma brucei rhodesiense STIB900 infected in NMRI mouse assessed as mean parasitemia relaps day at 5 mg/kg, ip; type: functional; settings: route intraperitoneal; how it was run: as §2
[14] = system: Trypanosoma brucei rhodesiense; test: Antitrypanosomal activity against Trypanosoma brucei rhodesiense STIB900 infected in NMRI mouse assessed as mean parasitemia relaps day at 20 mg/kg, ip; type: functional; settings: route intraperitoneal
How it was run: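 Female NMRI mice were infected ip with 2 × 10⁴ STIB900 bloodstream forms, in groups of four. Compound in 10% DMSO/distilled water was given ip at 5 mg/kg daily on days 3–6 postinfection, with untreated infected controls. Tail-blood parasitaemia was checked on days 7 and 10, then twice weekly to day 30 and weekly to day 60. Relapse day was recorded for mean relapse day.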

[15] = system: Trypanosoma brucei rhodesiense; test: Antitrypanosomal activity against Trypanosoma brucei rhodesiense STIB900 infected in NMRI mouse assessed as mean parasitemia relaps day at 1 mg/kg, ip; type: functional; settings: route intraperitoneal; how it was run: as §2
[16] = system: Mus musculus; test: Toxicity in NMRI mouse infected with Trypanosoma brucei rhodesiense STIB900 assessed as survival at 10 mg/kg, ip after administered 1 day postinfection measured after 7 to 30 days; type: organism-based; parameters: dose 10 mg/kg, route intraperitoneal; settings: in vivo; how it was run: as §3

Cl.Cl.N=C(N)c1ccc(-c2cn(-c3ccc(C(=N)N)cc3)nn2)cc1
selectivity ratio [1]: < 1
Activity [2]: Toxic
Activity [3]: Non-toxic
IC50 [4]: 0.004 µM
Activity [5]: 25.5 days
Activity [6]: Non-toxic
Activity [7]: 27 days
IC50 [8]: 0.002 µM
selectivity ratio [9]: 4050
IC50 [10]: 9.1 µM
selectivity ratio [11]: 2020
IC50 [12]: 8.1 µM

N=C(N)c1ccc(OCCCCCOc2ccc(C(=N)N)cc2)cc1 [PENTAMIDINE]
Activity [13]: 20 days
Activity [14]: 26 days

COc1cc(C(=N)N)ccc1-c1cn(-c2cccc(C(=N)N)c2)nn1.Cl.Cl
selectivity ratio [1]: 15
Activity [15]: 9.5 days
Activity [3]: Toxic
IC50 [4]: 0.005 µM
Activity [16]: Toxic
Activity [6]: Non-toxic
Activity [7]: 23.5 days
IC50 [8]: 0.007 µM
selectivity ratio [9]: 23400
IC50 [10]: 11 µM
selectivity ratio [11]: 32800
IC50 [12]: 164 µM
